{"data": "Results of several laboratories", "Spike glycoprotein": "Spike glycoprotein (Severe acute respiratory syndrome coronavirus 2, UniProt P0DTC2)", "SLC18A2": "Synaptic vesicular amine transporter (SLC18A2, Homo sapiens, UniProt Q05940)", "note": "Compare with care: the assays were run in different laboratories."}
{"Structure (SMILES)": "COc1ccc(C(=O)Nc2ccc3c(c2)C=CCP(=O)(O)O3)cc1", "target": "Carbonic anhydrase 1 (CA1, Homo sapiens, UniProt P00915)", "assay": "enzyme activity, inhibitor, stopped-flow", "endpoint": "Ki", "result": "> 10 µM"}
{"Structure (SMILES)": "Cn1c(=O)c2[nH]cnc2n(C)c1=O", "target": "Solute carrier family 22 member 11 (SLC22A11, Homo sapiens, UniProt Q9NSA0)", "assay": "transporter uptake, inhibitor", "endpoint": "IC50", "result": "5.6 µM"}
{"Structure (SMILES)": "COc1cc(CCNC(C)c2ccccc2O)c(OC)cc1C#N (stereo not drawn)", "target": "Alpha-2A adrenergic receptor (ADRA2A, Homo sapiens, UniProt P08913)", "assay": "cell-free assay, radioligand", "endpoint": "Ki", "result": "0.912 µM"}
{"Structure (SMILES)": "O=C(Nc1ccc2c(c1)C=CCP(=O)(O)O2)c1ccccc1Br", "target": "Carbonic anhydrase 2 (CA2, Homo sapiens, UniProt P00918)", "assay": "enzyme activity, inhibitor, stopped-flow", "endpoint": "Ki", "result": "> 10 µM"}
{"Structure (SMILES)": "CC[C@H](C)[C@H](NC(=O)[C@H](CCCCNC(=O)CN(CCNC(=O)CN(CCNC(=O)CN(CCNC(=O)CN(CCNC(=O)[C@H](CCCNC(=N)N)NC(C)=O)C(=O)Cn1ccc(N)nc1=O)C(=O)Cn1cnc2c(=O)[nH]c(N)nc21)C(=O)Cn1cnc2c(=O)[nH]c(N)nc21)C(=O)Cn1ccc(N)nc1=O)NC(=O)[C@H](CC(=O)O)NC(=O)[C@H](CO)NC(=O)[C@@H](NC(=O)[C@H](CCCNC(=N)N)NC(=O)[C@H](CCSC)NC(=O)[C@H](CO)NC(=O)[C@H](C)NC(=O)[C@H](CCC(=O)O)NC(=O)[C@H](C)NC(=O)[C@H](Cc1c[nH]cn1)NC(=O)CNC(=O)[C@H](CC(C)C)NC(=O)[C@H](CCC(=O)O)NC(=O)[C@H](CC(=O)O)NC(=O)[C@H](CC(C)C)NC(=O)[C@H](CC(C)C)NC(=O)[C@H](CCCNC(=N)N)NC(=O)[C@H](CCS)NC(=O)[C@H](CCCC(=O)NCCN(CC(=O)NCCN(CC(=O)NCCN(CC(=O)NCCN(CC(=O)N[C@@H](CCCNC(=N)N)C(N)=O)C(=O)Cn1cnc2c(=O)[nH]c(N)nc21)C(=O)Cn1ccc(N)nc1=O)C(=O)Cn1ccc(N)nc1=O)C(=O)Cn1cnc2c(=O)[nH]c(N)nc21)NC(=O)[C@H](CCC(=O)O)NC(=O)[C@H](Cc1ccc(O)cc1)NC(=O)[C@@H](NC(=O)[C@H](CCCCN)NC(=O)[C@H](CCC(N)=O)NC(=O)[C@H](CC(C)C)NC(=O)[C@@H](NC(=O)[C@H](Cc1c[nH]c2ccccc12)NC(=O)[C@H](CCC(=O)O)NC(=O)[C@H](CCCCN)NC(=O)[C@H](CC(=O)O)NC(C)=O)[C@@H](C)CC)[C@@H](C)CC)C(C)C)C(=O)N[C@@H](Cc1ccc(O)cc1)C(=O)N[C@@H](CCC(=O)O)C(=O)N[C@@H](Cc1ccccc1)C(=O)N[C@@H](CCSC)C(=O)N[C@@H](CCCCN)C(=O)N[C@@H](CCCCN)C(N)=O", "target": "Spike glycoprotein", "assay": "binding, SPR", "endpoint": "Kd", "result": "0.0052 µM"}
{"Structure (SMILES)": "O=c1[nH]c2ccccc2n1CCCN1CCC(n2c(=O)[nH]c3cc(Cl)ccc32)CC1", "target": "SLC18A2", "assay": "transporter uptake, inhibitor", "endpoint": "IC50", "result": "0.058 µM"}
{"Structure (SMILES)": "CC[C@H](C)[C@H](NC(=O)[C@H](CCCCNC(=O)CN(CCNC(=O)CN(CCNC(=O)CN(CCNC(=O)CN(CCNC(=O)[C@H](CCCNC(=N)N)NC(C)=O)C(=O)Cn1ccc(N)nc1=O)C(=O)Cn1cnc2c(=O)[nH]c(N)nc21)C(=O)Cn1cnc2c(=O)[nH]c(N)nc21)C(=O)Cn1ccc(N)nc1=O)NC(=O)[C@H](CC(=O)O)NC(=O)[C@H](CO)NC(=O)[C@@H](NC(=O)[C@H](CCCNC(=N)N)NC(=O)[C@H](CCSC)NC(=O)[C@H](CO)NC(=O)[C@H](C)NC(=O)[C@H](CCC(=O)O)NC(=O)[C@H](C)NC(=O)[C@H](Cc1c[nH]cn1)NC(=O)CNC(=O)[C@H](CC(C)C)NC(=O)[C@H](CCC(=O)O)NC(=O)[C@H](CC(=O)O)NC(=O)[C@H](CC(C)C)NC(=O)[C@H](CC(C)C)NC(=O)[C@H](CCCNC(=N)N)NC(=O)[C@H](CS)NC(=O)[C@H](CCCC(=O)NCCN(CC(=O)NCCN(CC(=O)NCCN(CC(=O)NCCN(CC(=O)N[C@@H](CCCNC(=N)N)C(N)=O)C(=O)Cn1cnc2c(=O)[nH]c(N)nc21)C(=O)Cn1ccc(N)nc1=O)C(=O)Cn1ccc(N)nc1=O)C(=O)Cn1cnc2c(=O)[nH]c(N)nc21)NC(=O)[C@H](CCC(=O)O)NC(=O)[C@H](Cc1ccc(O)cc1)NC(=O)[C@@H](NC(=O)[C@H](CCCCN)NC(=O)[C@H](CCC(N)=O)NC(=O)[C@H](CC(C)C)NC(=O)[C@@H](NC(=O)[C@H](Cc1c[nH]c2ccccc12)NC(=O)[C@H](CCC(=O)O)NC(=O)[C@H](CCCCN)NC(=O)[C@H](CC(=O)O)NC(C)=O)[C@@H](C)CC)[C@@H](C)CC)C(C)C)C(=O)N[C@@H](Cc1ccc(O)cc1)C(=O)N[C@@H](CCC(=O)O)C(=O)N[C@@H](Cc1ccccc1)C(=O)N[C@@H](CCSC)C(=O)N[C@@H](CCCCN)C(=O)N[C@@H](CCCCN)C(N)=O", "target": "Spike glycoprotein", "assay": "binding, SPR", "endpoint": "Kd", "result": "0.027 µM"}
{"Structure (SMILES)": "O=c1[nH]c2ccccc2n1C1CCN(CCCC(c2ccc(F)cc2)c2ccc(F)cc2)CC1", "target": "SLC18A2", "assay": "transporter uptake, inhibitor, radiometric", "conditions": "cell membranes", "endpoint": "IC50", "result": "0.386 µM"}
{"Structure (SMILES)": "CCOC(=O)c1ccc(OC(=O)CCCCCN=C(N)N)cc1", "target": "Plasminogen (PLG, Homo sapiens, UniProt P00747)", "assay": "enzyme activity, inhibitor", "endpoint": "IC50", "result": "0.316 µM"}
